# RGS4 act – RGS4 potentiation or activation; B-score at 10 µM; AID 463111; HEK293 M3R/inducible RGS4, carbachol calcium flux Fluo4; hits give low values; 310,000 tested, 0.92% active;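 active = B-score of the integrated calcium signal more than 4 SD below the library mean, with starting fluorescence not abnormally high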;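 also: negative B-score means reduced calcium response which marks RGS4 activation or potentiation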
#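 Assay system: Inducible-RGS4 HEK293 cells carrying M3 receptor | Schedule: Compound preincubation 20 min at room temperature before agonist | Signal: Kinetic calcium fluorescence imaging with Fluo4-AM dye, 2 µM | Read-out basis: B score from integrated fluorescence ratio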
# MrgX1 agonist – human MrgX1 receptor agonism, primary screen | B-score at 10 µM | 310,000 tested, 0.44% active | MrgX1-HEK293 cells, Fluo-4 calcium fluorescence, agonist mode; hits give high values | AID 588627;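 active = calcium response B-score plate-corrected fluorescence ratio at least 3 library SD, with starting fluorescence B-score inside 5 SD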
# Target sequence (Q96LB2 whole entry, looked up): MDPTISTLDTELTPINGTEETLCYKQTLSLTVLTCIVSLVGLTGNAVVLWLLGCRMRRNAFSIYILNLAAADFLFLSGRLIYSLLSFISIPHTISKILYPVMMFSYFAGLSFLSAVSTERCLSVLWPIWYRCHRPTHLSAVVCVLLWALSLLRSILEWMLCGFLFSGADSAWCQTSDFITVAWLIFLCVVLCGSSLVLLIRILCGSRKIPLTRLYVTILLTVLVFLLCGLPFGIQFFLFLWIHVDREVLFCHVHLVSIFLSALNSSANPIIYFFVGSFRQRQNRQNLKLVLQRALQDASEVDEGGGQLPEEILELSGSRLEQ
#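 Material: MrgX1-expressing HEK293 cells / Dosing: compound as first of three additions / Incubation: overnight seeding, then 1 h dark dye loading / Signal: Fluo-4 NW calcium fluorescence / Evaluation: B-scored fluorescence response ratio / Benchmarks: positive and negative control wells on each plate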
# RGS4 block – human RGS4 inhibition. P49798. HEK293 M3R/RGS4 inducible, Fluo-4 calcium flux; hits give high values; triggered by carbachol at its EC20. 310,000 tested, 0.45% active. B-score at 10 µM;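 active = B-score, a plate-corrected calcium signal, over three deviations above library mean, with baseline fluorescence within five deviations of library mean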;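 also: RGS4 expression induced by doxycycline in cells with stable M3 receptor; B-score is computed from the integrated fluorescence ratio over baseline after carbachol; higher B-score means a larger calcium signal and so more RGS4 inhibition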
# Target sequence (P49798 whole entry, looked up): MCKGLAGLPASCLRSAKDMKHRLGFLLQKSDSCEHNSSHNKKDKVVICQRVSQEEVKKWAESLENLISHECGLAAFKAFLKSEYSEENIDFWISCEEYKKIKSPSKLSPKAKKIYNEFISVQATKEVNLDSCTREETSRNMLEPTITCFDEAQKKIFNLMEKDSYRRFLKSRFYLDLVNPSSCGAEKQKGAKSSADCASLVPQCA
# MrgX1 allo act – human MrgX1 positive allosteric modulation, primary screen | Q96LB2 | MrgX1-HEK293, Fluo-4 calcium flux, FDSS; hits give high values | B-score at 10 µM | 310,000 tested, 0.63% active | AID 588675;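 active = plate-corrected calcium response at least 3 library SD above typical, normal starting fluorescence, not activating the receptor alone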;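 also: compound read alongside a low EC10 to EC30 dose of BAM8-22 agonist; peak minus trough fluorescence over baseline measured at the second addition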
# MrgX1 antag – antagonists of human MrgX1 receptor; Q96LB2; MRGX1-HEK293 calcium flux, Fluo-4, BAM8-22 antagonism; hits give low values; B-score at 10 µM; 310,000 tested, 1.3% active; AID 588676;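 active = calcium-response B-score plate-corrected more than 3 library SD below zero, starting fluorescence within 5 deviations, no agonist response on first addition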;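 also: peak minus trough fluorescence over baseline after final BAM8-22 challenge near maximal dose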
# MrgX1 ant reconf – confirmation of human MrgX1 receptor antagonists; shares compounds with MrgX1 antag; MrgX1-HEK293, BAM8-22 calcium flux, Fluo-4; hits give low values; remaining BAM8-22 calcium response % of control (hits give low values), % at 10 µM; 2,300 tested, 19% active; AID 602420;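 active = remaining agonist calcium response no higher than 100% minus 3 SD of agonist-only control wells, with starting fluorescence near control levels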;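 also: agonist BAM8-22 given at a near maximal EC90 to ECmax level; peak minus minimum fluorescence divided by baseline after agonist addition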
# HEK293 Ca flux – activity in parental HEK293 cells lacking MrgX1 | shares compounds with MrgX1 antag | Fluo-4 calcium fluorescence, FDSS | fluorescence ratio F(max-min)/F0 at 10 µM | 4,000 tested, 2% active;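 active = duplicate-averaged calcium fluorescence ratio at least three times the standard deviation of buffer wells, a nonspecific response in parental cells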
# HEK293 Ca counter – activity in parental HEK293 cells without MrgX1 | shares compounds with MrgX1 antag | parental HEK293 calcium flux, Fluo-4 fluorescence ratio; hits give high values | fluorescence ratio F(max-min)/F0 at 10 µM | 4,000 tested, 0.4% active;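 active = calcium fluorescence ratio, averaged over duplicates, at least 3 SD of the buffer-well ratio, meaning a nonspecific response in receptor-free cells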;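 also: untransfected parental HEK293 lacking MrgX1 used as counterscreen for MrgX1 allosteric activators; fluorescence change taken during the second addition on a kinetic imager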
# HEK293 Ca cntr2 – counter-screen for MrgX1 activators: effect in parental HEK293 cells | shares compounds with MrgX1 antag | Fluo-4 calcium fluorescence (FDSS); hits give high values | fluorescence ratio F(max-min)/F0 at 10 µM | 4,000 tested, 8.7% active;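 active = calcium fluorescence ratio at least three times the spread of buffer wells, meaning a non-specific response in parental cells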
# Starred values were filed as active, the others as inactive; i = inactive; x = no result given. An excerpt weighted towards active compounds, which were near 3.5% of everything screened.
SMILES,RGS4 act,MrgX1 agonist,RGS4 block,MrgX1 allo act,MrgX1 antag,MrgX1 ant reconf,HEK293 Ca flux,HEK293 Ca counter,HEK293 Ca cntr2
COc1ccc(-c2csc(NC(=O)c3ccccc3NS(=O)(=O)c3ccc(F)c(F)c3)n2)cc1,i,i,i,i,-6.55*,63.3%*,i,i,50.6*
Cc1ccc(S(=O)(=O)N2CCc3ccccc3C2)cc1,i,i,i,i,i,x,x,x,x
COc1ccc(/C=C/c2c([N+](=O)[O-])c(=O)n(C)c(=O)n2C)c(OC)c1,i,i,i,i,i,x,x,x,x
COc1ccc(OC)c(CNS(=O)(=O)c2cn(C)cn2)c1,i,i,i,i,-4.54*,i,i,i,i
CC1Cc2ccccc2N1C(=O)CSc1nc2cc3c(cc2cc1C#N)OCO3 (centres undefined),x,i,x,i,-8.51*,i,i,i,i
O=C(Nc1ccc(C(=O)N2CCOCC2)cc1)c1cccs1,i,i,i,i,-6.99*,75.3%*,i,i,i
CCN(C(=O)COc1ncnc2ccc(Br)cc12)C1CCS(=O)(=O)C1 (centres undefined),i,i,i,i,-5.67*,i,i,i,i
CCn1c(=O)n(CC)c2cc(N3CCCC3)c(NC(=O)c3cccc(OC)c3)cc21,i,i,i,i,i,x,x,x,x
Cc1nn(CCCC(=O)N2CCN(c3ccc(F)cc3)CC2)c(C)c1[N+](=O)[O-],i,i,i,i,i,x,x,x,x
CCN1CCN(CCNC(=O)c2ccc(/C=C3\Sc4ccccc4N(Cc4ccccc4F)C3=O)cc2)CC1,-7.05*,i,i,i,-13.3*,i,i,i,i
CN(CC(=O)Nc1c(Cl)cccc1Cl)C(=O)c1ccc(-n2cncn2)c([N+](=O)[O-])c1,i,i,i,i,i,x,x,x,x
Cc1nc(CNS(=O)(=O)c2ccccc2F)cs1,i,i,i,i,-4.58*,i,i,i,i
CCOC(=O)c1cc2c3ccccc3n(CC)c2nc1N,i,i,i,i,-5.78*,i,i,i,i
Cc1cccc(N(C)S(=O)(=O)c2csc(C(N)=O)c2)c1,i,i,i,i,i,x,x,x,x
CCc1ccc(N2CC(C(=O)Nc3ccc(F)cc3)CC2=O)cc1 (centres undefined),i,i,i,i,i,x,x,x,x
CCOC(=O)C(NC(=O)c1ccccc1)(Nc1nnc(C)s1)C(F)(F)F (centres undefined),i,i,i,i,-8.7*,i,i,i,i
CC(=O)c1sc(NC(=O)CN2C(=O)NC3(CCCC3)C2=O)nc1-c1ccccc1,i,i,i,i,-6.39*,i,i,i,i
Cc1ccc(S(=O)(=O)N2CCCCC2)cc1NC(=O)C1CC(=O)N(c2ccc3c(c2)OCCO3)C1 (centres undefined),i,i,i,i,i,x,x,x,x
O=C1N2CCCc3cccc(c32)C12Nc1ccccc1S2 (centres undefined),i,x,i,x,x,x,x,x,x
O=C(O)c1ccc(N/N=C/c2ccc(-c3ccccc3)cc2)cc1,i,x,i,x,x,x,x,x,x
O=C(O)CC(NC(=O)COc1ccccc1)c1cccc([N+](=O)[O-])c1 (centres undefined),i,i,i,i,i,x,x,x,x
O=C1c2ccccc2-c2onc3ccc(Oc4ccccc4)c1c23,i,i,i,i,-7.45*,74.0%*,i,i,i
CCc1ccccc1NC(=O)c1cnn(-c2ccccc2)c1C,i,i,i,i,i,x,x,x,x
Clc1ccc(OCCn2cnc(Cl)c2Cl)cc1,i,i,i,i,i,x,x,x,x
O=C(NCCc1ccncc1)Nc1cccc(Cl)c1,i,i,i,i,-4.56*,i,i,i,i
SMILES,RGS4 act,MrgX1 agonist,RGS4 block,MrgX1 allo act,MrgX1 antag,MrgX1 ant reconf,HEK293 Ca flux,HEK293 Ca counter,HEK293 Ca cntr2
CCOC(=O)C1CCCN(C(=O)c2cnn3c(C(F)(F)F)cc(-c4ccccc4)nc23)C1 (centres undefined),i,i,i,i,i,x,x,x,x
COC(=O)CNC(=O)CNC(=O)Nc1ccccc1,i,i,i,i,-8.09*,82.9%*,i,i,i
COC(=O)CCCC1=CC2=C(c3ccccc3)C(=O)C(C)(OC(=O)C3CCCC3)C(=O)C2=CN1C1CCCCC1 (centres undefined),i,i,i,i,i,x,x,x,x
COc1ccc(-c2cc(C(F)(F)F)n3ncc(C(=O)N4CCCCC4c4cccnc4)c3n2)cc1 (centres undefined),i,i,i,i,-5.79*,i,i,i,i
Cc1cc(C)nc(NC(=O)c2c(F)c(F)c(F)c(C(=O)Nc3cc(C)cc(C)n3)c2F)c1,i,i,i,i,i,x,x,x,x
CCc1cccc(Nc2cnn(C34C[C@@H]5C[C@@H](CC(CC(=O)O)(C5)C3)C4)c(=O)c2Cl)c1,i,i,i,i,i,x,x,x,x
CC(=O)Nc1ccc(NS(=O)(=O)C(F)(F)F)cc1,i,i,i,i,-8.72*,i,i,i,i
CC(NC(=S)NC1CCCCC1)c1ccc(C(C)(C)C)cc1 (centres undefined),i,i,i,i,-6.82*,50.9%*,i,i,i
CC(=O)N/N=C/c1ccccc1OCCOc1cccc(C)c1,i,i,i,i,i,x,x,x,x
CC(C)c1ccc(O)c(NC(=O)c2cncc(Br)c2)c1,i,i,i,i,-7.8*,i,i,i,i
CCOCCn1c(CN2CCN(c3ccccc3)CC2)nc2c1c(=O)n(C)c(=O)n2C,i,i,i,i,-7.43*,i,i,i,i
COc1cc(/C=C(\C#N)c2ccccn2)ccc1OCc1ccccc1Cl,x,i,x,i,i,x,x,x,x
O=c1[nH]c2cc3c(cc2cc1CN(Cc1ccco1)C(=S)NCCCN1CCOCC1)OCCO3,i,i,i,i,i,x,x,x,x
Nc1ncc([N+](=O)[O-])cc1S(=O)(=O)c1ccccc1,i,i,i,i,i,x,x,x,x
Nc1ccc(S(=O)(=O)c2ccc(Cl)cc2)cc1,i,i,i,i,i,x,x,x,x

# Assay outcomes (PubChem)
